Measured values from ChEMBL document CHEMBL3351553 (J Med Chem, 2014).
Converted amounts (≈) assume the structure as drawn.

Biological target: DNA gyrase (Staphylococcus aureus, UniProt P0A0K8+P20831)
Test: Inhibition of Staphylococcus aureus DNA gyrase assessed as reduction in enzyme-catalyzed supercoiling of relaxed circular pBR322 DNA by agarose gel electrophoresis
Type: protein-complex assay
Conditions: not given
Method in brief: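 Recombinant S. aureus gyrase kit, 0.5 U enzyme, relaxed pBR322 (250 ng/μL) in 40 mM HEPES·KOH pH 7.6, 10 mM Mg acetate, 10 mM DTT, 2 mM ATP, 500 mM K glutamate, 0.5 mg/mL albumin; 37 °C, 30 min.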

Sequence of DNA gyrase (P0A0K8 whole entry): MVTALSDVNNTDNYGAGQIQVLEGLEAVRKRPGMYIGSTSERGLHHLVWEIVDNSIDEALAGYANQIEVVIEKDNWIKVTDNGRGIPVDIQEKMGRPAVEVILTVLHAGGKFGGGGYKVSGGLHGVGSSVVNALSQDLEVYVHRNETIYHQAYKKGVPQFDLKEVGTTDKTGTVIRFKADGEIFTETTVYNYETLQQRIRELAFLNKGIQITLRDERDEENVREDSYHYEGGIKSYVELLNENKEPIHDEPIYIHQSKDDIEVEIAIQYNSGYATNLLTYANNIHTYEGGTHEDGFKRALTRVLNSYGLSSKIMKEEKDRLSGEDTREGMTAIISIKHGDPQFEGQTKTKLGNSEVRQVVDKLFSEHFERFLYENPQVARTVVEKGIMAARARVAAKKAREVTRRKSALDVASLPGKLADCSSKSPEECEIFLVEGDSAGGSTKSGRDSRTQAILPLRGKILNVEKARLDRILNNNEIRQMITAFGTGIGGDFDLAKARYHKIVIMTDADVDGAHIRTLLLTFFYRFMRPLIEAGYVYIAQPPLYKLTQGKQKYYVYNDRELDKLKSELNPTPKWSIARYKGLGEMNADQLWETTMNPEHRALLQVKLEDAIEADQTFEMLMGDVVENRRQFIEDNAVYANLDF
Sequence of DNA gyrase (P20831 whole entry): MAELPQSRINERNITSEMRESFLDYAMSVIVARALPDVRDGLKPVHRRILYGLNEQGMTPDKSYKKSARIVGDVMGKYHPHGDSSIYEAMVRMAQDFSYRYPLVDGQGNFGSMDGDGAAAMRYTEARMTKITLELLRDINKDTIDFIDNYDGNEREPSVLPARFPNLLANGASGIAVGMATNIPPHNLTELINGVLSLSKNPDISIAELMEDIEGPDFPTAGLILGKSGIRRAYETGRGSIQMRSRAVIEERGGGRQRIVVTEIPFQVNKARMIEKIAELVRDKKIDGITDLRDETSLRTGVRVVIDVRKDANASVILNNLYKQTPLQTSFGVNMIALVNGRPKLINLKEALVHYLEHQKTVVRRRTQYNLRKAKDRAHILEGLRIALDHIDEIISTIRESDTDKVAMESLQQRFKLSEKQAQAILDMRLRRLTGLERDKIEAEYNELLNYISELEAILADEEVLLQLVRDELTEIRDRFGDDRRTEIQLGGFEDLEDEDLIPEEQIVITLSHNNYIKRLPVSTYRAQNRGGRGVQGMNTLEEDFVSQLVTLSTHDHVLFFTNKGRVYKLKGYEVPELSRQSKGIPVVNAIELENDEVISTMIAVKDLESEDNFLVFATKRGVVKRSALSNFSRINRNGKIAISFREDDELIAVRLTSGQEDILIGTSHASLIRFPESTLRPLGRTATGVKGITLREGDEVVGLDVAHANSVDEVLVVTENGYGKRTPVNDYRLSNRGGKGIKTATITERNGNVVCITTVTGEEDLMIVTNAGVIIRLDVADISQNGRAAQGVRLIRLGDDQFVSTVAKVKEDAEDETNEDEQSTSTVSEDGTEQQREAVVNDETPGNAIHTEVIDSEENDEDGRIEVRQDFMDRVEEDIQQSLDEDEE

| SMILES | IC50 [µM] |
| --- | --- |
| OC(c1ccccc1)(c1ccccc1)C1CCN(CCc2ccc(C(F)(F)F)cc2)CC1 | 17 |
| CC(C)(C)c1ccc(C(O)CCN2CCC(C(O)(c3ccccc3)c3ccccc3)CC2)cc1 (stereo not drawn) | 133 |
| CC1(c2ccc(CCN3CCC(C(O)(c4ccccc4)c4ccccc4)CC3)cc2)COC1 | > 333 |
| OC(CCCN1CCC(C(O)(c2ccccc2)c2ccccc2)CC1)c1ccc(-c2ccccc2)cc1 (stereo not drawn) | 13 |
| OC(c1ccccc1)(c1ccccc1)C1CCN(CCc2ccc(-c3cccnc3)cc2)CC1 | 250 |
| CC(C)(C)c1cccc(CCN2CCC(C(O)(c3ccccc3)c3ccccc3)CC2)c1 | 93 |
| CC(C)(C)c1ccc(CN2CCC(C(O)(c3ccccc3)c3ccccc3)CC2)cc1 | 90 |
| OC(c1ccccc1)(c1ccccc1)C1CCN(CCc2ccc(Br)cc2)CC1 | 247 |
| COC(=O)C(C)(C)c1ccc(C(O)CCCN2CCC(C(O)(c3ccccc3)c3ccccc3)CC2)cc1 (stereo not drawn) | > 500 |
| OC(c1ccccc1)(c1ccccc1)C1CCN(CCc2ccc(Cl)cc2)CC1 | 260 |
| CC(C)(C(=O)O)c1ccc(C(O)CCCN2CCC(C(O)(c3ccccc3)c3ccccc3)CC2)cc1 (stereo not drawn) [FEXOFENADINE] | > 500 |
| CC(C)(C)c1ccc(C(O)CCCCN2CCC(C(O)(c3ccccc3)c3ccccc3)CC2)cc1 (stereo not drawn) | 100 |
| Cc1ccc(C(O)CCCN2CCC(C(O)(c3ccccc3)c3ccccc3)CC2)cc1 (stereo not drawn) | > 500 |
| CC(C)(C)c1ccc(CCN2CCC(C(O)(c3ccccc3)c3ccccc3)CC2)cc1 | 93 |
| OC(c1ccccc1)(c1ccccc1)C1CCN(CCc2ccc(-c3ccccc3)cc2)CC1 | 80 |
| OC(CCCN1CCC(C(O)(c2ccccc2)c2ccccc2)CC1)c1ccccc1 (stereo not drawn) | > 500 |
| OC(CCCN1CCC(C(O)(c2ccccc2)c2ccccc2)CC1)c1ccc(Br)cc1 (stereo not drawn) | > 500 |

| SMILES | IC50 [µM] |
| --- | --- |
| CC(C)(C)c1ccc(CCCN2CCC(C(O)(c3ccccc3)c3ccccc3)CC2)cc1 | 93 |
| CC(C)(C)c1ccc(CCN2CCC(C(O)(c3ccccc3)c3ccccc3)CC2)cn1 | > 333 |
| OC(CCCN1CCC(C(O)(c2ccccc2)c2ccccc2)CC1)c1ccc(Cl)cc1 (stereo not drawn) | 133 |
| CC(C)(C)c1ccc(C(O)CCCN2CCC(Cc3ccccc3)CC2)cc1 (stereo not drawn) | > 333 |
| CC(C)(C)c1ccc(C(O)CCCN2CCC(C(O)c3ccccc3)CC2)cc1 (stereo not drawn) | > 333 |
| CC(C)(C)c1ccc(C(=O)CCN2CCC(C(O)(c3ccccc3)c3ccccc3)CC2)cc1 | 90 |
| O=C(O)c1ccc(C(O)CCCN2CCC(C(O)(c3ccccc3)c3ccccc3)CC2)cc1 (stereo not drawn) | > 500 |
| O=[N+]([O-])c1ccc(CCN2CCC(C(O)(c3ccccc3)c3ccccc3)CC2)cc1 | 263 |
| OC(c1ccccc1)(c1ccccc1)C1CCN(CCc2ccc(-c3ccncc3)cc2)CC1 | 93 |
| OC(CCCN1CCC(C(O)(c2ccccc2)c2ccccc2)CC1)c1ccc(F)cc1 (stereo not drawn) | > 500 |
| CC(C)(C)c1ccc(CCCCN2CCC(C(O)(c3ccccc3)c3ccccc3)CC2)cc1 | 93 |
| Nc1ccc(CCN2CCC(C(O)(c3ccccc3)c3ccccc3)CC2)cc1 | 93 |
| COc1ccc(C(O)CCCN2CCC(C(O)(c3ccccc3)c3ccccc3)CC2)cc1 (stereo not drawn) | > 500 |
| CN(C)c1ccc(CCN2CCC(C(O)(c3ccccc3)c3ccccc3)CC2)cc1 | > 333 |
| COc1ccc(CCN2CCC(C(O)(c3ccccc3)c3ccccc3)CC2)cc1 | > 333 |
| CC(C)(C)c1ccc(OCCCN2CCC(C(O)(c3ccccc3)c3ccccc3)CC2)cc1 | 100 |
| OC(c1ccccc1)(c1ccccc1)C1CCN(CCc2ccc(F)cc2)CC1 | > 333 |

System: not listed separately
Test: Inhibition of Staphylococcus aureus topoisomerase 4 assessed as reduction in decatenation of kDNA at 100 to 500 uM by gel electrophoresis method
Conditions: not given
Method in brief: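 Compounds were in DMSO, with water or DMSO as vehicle controls. Reactions were stopped with STEB plus chloroform:isoamyl alcohol and run on 1% agarose TAE gels stained with ethidium bromide. IC50 was taken from densitometry against reactions with and without enzyme.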

| SMILES | IC50 [µM] |
| --- | --- |
| OC(c1ccccc1)(c1ccccc1)C1CCN(CCc2ccc(C(F)(F)F)cc2)CC1 | > 333 |
| CC(C)(C)c1ccc(C(O)CCN2CCC(C(O)(c3ccccc3)c3ccccc3)CC2)cc1 (stereo not drawn) | 333 |
| CC(C)(C)c1ccc(C(=O)CCCN2CCC(C(O)(c3ccccc3)c3ccccc3)CC2)cc1 [TERFENADONE] | 110 |
| CC(C)(C)c1ccc(C(O)CN2CCC(C(O)(c3ccccc3)c3ccccc3)CC2)cc1 (stereo not drawn) | 100 |
| OC(CCCN1CCC(C(O)(c2ccccc2)c2ccccc2)CC1)c1ccc(-c2ccccc2)cc1 (stereo not drawn) | 100 |
| OC(c1ccccc1)(c1ccccc1)C1CCN(CCc2ccc(-c3cccnc3)cc2)CC1 | 280 |
| CC(C)(C)c1cccc(CCN2CCC(C(O)(c3ccccc3)c3ccccc3)CC2)c1 | > 333 |
| CC(C)(C)c1ccc(CN2CCC(C(O)(c3ccccc3)c3ccccc3)CC2)cc1 | 213 |
| OC(c1ccccc1)(c1ccccc1)C1CCN(CCc2ccc(Br)cc2)CC1 | 260 |
| COC(=O)C(C)(C)c1ccc(C(O)CCCN2CCC(C(O)(c3ccccc3)c3ccccc3)CC2)cc1 (stereo not drawn) | > 333 |
| OC(c1ccccc1)(c1ccccc1)C1CCN(CCc2ccc(Cl)cc2)CC1 | 267 |
| CC(C)(C(=O)O)c1ccc(C(O)CCCN2CCC(C(O)(c3ccccc3)c3ccccc3)CC2)cc1 (stereo not drawn) [FEXOFENADINE] | > 333 |
| CC(C)(C)c1ccc(C(O)CCCCN2CCC(C(O)(c3ccccc3)c3ccccc3)CC2)cc1 (stereo not drawn) | 133 |
| Cc1ccc(C(O)CCCN2CCC(C(O)(c3ccccc3)c3ccccc3)CC2)cc1 (stereo not drawn) | > 333 |
| CC(C)(C)c1ccc(CCN2CCC(C(O)(c3ccccc3)c3ccccc3)CC2)cc1 | 147 |
| OC(c1ccccc1)(c1ccccc1)C1CCN(CCc2ccc(-c3ccccc3)cc2)CC1 | 133 |

| SMILES | IC50 [µM] |
| --- | --- |
| OC(CCCN1CCC(C(O)(c2ccccc2)c2ccccc2)CC1)c1ccccc1 (stereo not drawn) | > 333 |
| OC(CCCN1CCC(C(O)(c2ccccc2)c2ccccc2)CC1)c1ccc(Br)cc1 (stereo not drawn) | > 333 |
| CC(C)(C)c1ccc(C(N)CCCN2CCC(C(O)(c3ccccc3)c3ccccc3)CC2)cc1 (stereo not drawn) | > 333 |
| CC(C)(C)c1ccc(CCCN2CCC(C(O)(c3ccccc3)c3ccccc3)CC2)cc1 | 100 |
| OC(CCCN1CCC(C(O)(c2ccccc2)c2ccccc2)CC1)c1ccc(Cl)cc1 (stereo not drawn) | > 333 |
| CC(C)c1ccc(C(O)CCCN2CCC(C(O)(c3ccccc3)c3ccccc3)CC2)cc1 (stereo not drawn) | 273 |
| CC(C)(C)c1ccc(C(=O)CCN2CCC(C(O)(c3ccccc3)c3ccccc3)CC2)cc1 | 133 |
| O=C(O)c1ccc(C(O)CCCN2CCC(C(O)(c3ccccc3)c3ccccc3)CC2)cc1 (stereo not drawn) | > 333 |
| O=[N+]([O-])c1ccc(CCN2CCC(C(O)(c3ccccc3)c3ccccc3)CC2)cc1 | > 333 |
| CC(C)(C)c1ccc(C(=O)CN2CCC(C(O)(c3ccccc3)c3ccccc3)CC2)cc1 | 247 |
| OC(c1ccccc1)(c1ccccc1)C1CCN(CCc2ccc(-c3ccncc3)cc2)CC1 | 227 |
| OC(CCCN1CCC(C(O)(c2ccccc2)c2ccccc2)CC1)c1ccc(F)cc1 (stereo not drawn) | > 333 |
| CC(C)(C)c1ccc(CCCCN2CCC(C(O)(c3ccccc3)c3ccccc3)CC2)cc1 | 320 |
| Nc1ccc(CCN2CCC(C(O)(c3ccccc3)c3ccccc3)CC2)cc1 | > 333 |
| COc1ccc(C(O)CCCN2CCC(C(O)(c3ccccc3)c3ccccc3)CC2)cc1 (stereo not drawn) | > 333 |
| CC(C)(C)c1ccc(OCCCN2CCC(C(O)(c3ccccc3)c3ccccc3)CC2)cc1 | > 333 |

System: Staphylococcus aureus
Test: Antimicrobial activity against Staphylococcus aureus UAMS1 incubated for 16 hrs by CLSI based method
Type: functional
Conditions: UAMS1, 16 h

| SMILES | MIC [µg/mL] |
| --- | --- |
| OC(c1ccccc1)(c1ccccc1)C1CCN(CCc2ccc(C(F)(F)F)cc2)CC1 | 16 (≈ 36.4 µM) |
| CC(C)(C)c1ccc(C(O)CCN2CCC(C(O)(c3ccccc3)c3ccccc3)CC2)cc1 (stereo not drawn) | 8 (≈ 17.5 µM) |
| CC(C)(C)c1ccc(C(=O)CCCN2CCC(C(O)(c3ccccc3)c3ccccc3)CC2)cc1 [TERFENADONE] | 8 (≈ 17 µM) |
| CC(C)(C)c1ccc(C(O)CN2CCC(C(O)(c3ccccc3)c3ccccc3)CC2)cc1 (stereo not drawn) | 16 (≈ 36.1 µM) |
| CC1(c2ccc(CCN3CCC(C(O)(c4ccccc4)c4ccccc4)CC3)cc2)COC1 | > 256 |
| OC(CCCN1CCC(C(O)(c2ccccc2)c2ccccc2)CC1)c1ccc(-c2ccccc2)cc1 (stereo not drawn) | 8 (≈ 16.3 µM) |
| OC(c1ccccc1)(c1ccccc1)C1CCN(CCc2ccc(-c3cccnc3)cc2)CC1 | 32 (≈ 71.3 µM) |
| CC(C)(C)c1cccc(CCN2CCC(C(O)(c3ccccc3)c3ccccc3)CC2)c1 | 16 (≈ 37.4 µM) |
| OC(c1ccccc1)(c1ccccc1)C1CCN(CCc2ccc(Br)cc2)CC1 | 16 (≈ 35.5 µM) |
| COC(=O)C(C)(C)c1ccc(C(O)CCCN2CCC(C(O)(c3ccccc3)c3ccccc3)CC2)cc1 (stereo not drawn) | > 256 |
| OC(c1ccccc1)(c1ccccc1)C1CCN(CCc2ccc(Cl)cc2)CC1 | 32 (≈ 78.8 µM) |
| CC(C)(C(=O)O)c1ccc(C(O)CCCN2CCC(C(O)(c3ccccc3)c3ccccc3)CC2)cc1 (stereo not drawn) [FEXOFENADINE] | > 256 |
| CC(C)(C)c1ccc(C(O)CCCCN2CCC(C(O)(c3ccccc3)c3ccccc3)CC2)cc1 (stereo not drawn) | 16 (≈ 32.9 µM) |
| Cc1ccc(C(O)CCCN2CCC(C(O)(c3ccccc3)c3ccccc3)CC2)cc1 (stereo not drawn) | 128 (≈ 298 µM) |
| CC(C)(C)c1ccc(CCN2CCC(C(O)(c3ccccc3)c3ccccc3)CC2)cc1 | 8 (≈ 18.7 µM) |
| OC(c1ccccc1)(c1ccccc1)C1CCN(CCc2ccc(-c3ccccc3)cc2)CC1 | 8 (≈ 17.9 µM) |
| OC(CCCN1CCC(C(O)(c2ccccc2)c2ccccc2)CC1)c1ccccc1 (stereo not drawn) | > 256 |
| OC(CCCN1CCC(C(O)(c2ccccc2)c2ccccc2)CC1)c1ccc(Br)cc1 (stereo not drawn) | 32 (≈ 64.7 µM) |
| CC(C)(C)c1ccc(C(N)CCCN2CCC(C(O)(c3ccccc3)c3ccccc3)CC2)cc1 (stereo not drawn) | 16 (≈ 34 µM) |

| SMILES | MIC [µg/mL] |
| --- | --- |
| CC(C)(C)c1ccc(CCCN2CCC(C(O)(c3ccccc3)c3ccccc3)CC2)cc1 | 8 (≈ 18.1 µM) |
| CC(C)(C)c1ccc(CCN2CCC(C(O)(c3ccccc3)c3ccccc3)CC2)cn1 | 64 (≈ 149 µM) |
| OC(CCCN1CCC(C(O)(c2ccccc2)c2ccccc2)CC1)c1ccc(Cl)cc1 (stereo not drawn) | 64 (≈ 142 µM) |
| CC(C)(C)c1ccc(C(O)CCCN2CCC(Cc3ccccc3)CC2)cc1 (stereo not drawn) | > 256 |
| CC(C)(C)c1ccc(C(O)CCCN2CCC(C(O)c3ccccc3)CC2)cc1 (stereo not drawn) | > 256 |
| CC(C)c1ccc(C(O)CCCN2CCC(C(O)(c3ccccc3)c3ccccc3)CC2)cc1 (stereo not drawn) | 32 (≈ 69.9 µM) |
| CC(C)(C)c1ccc(C(=O)CCN2CCC(C(O)(c3ccccc3)c3ccccc3)CC2)cc1 | 32 (≈ 70.2 µM) |
| O=C(O)c1ccc(C(O)CCCN2CCC(C(O)(c3ccccc3)c3ccccc3)CC2)cc1 (stereo not drawn) | > 256 |
| O=[N+]([O-])c1ccc(CCN2CCC(C(O)(c3ccccc3)c3ccccc3)CC2)cc1 | 64 (≈ 154 µM) |
| CC(C)(C)c1ccc(C(=O)CN2CCC(C(O)(c3ccccc3)c3ccccc3)CC2)cc1 | > 256 |
| OC(c1ccccc1)(c1ccccc1)C1CCN(CCc2ccc(-c3ccncc3)cc2)CC1 | 32 (≈ 71.3 µM) |
| OC(CCCN1CCC(C(O)(c2ccccc2)c2ccccc2)CC1)c1ccc(F)cc1 (stereo not drawn) | 128 (≈ 295 µM) |
| CC(C)(C)c1ccc(CCCCN2CCC(C(O)(c3ccccc3)c3ccccc3)CC2)cc1 | 8 (≈ 17.6 µM) |
| Nc1ccc(CCN2CCC(C(O)(c3ccccc3)c3ccccc3)CC2)cc1 | > 256 |
| COc1ccc(C(O)CCCN2CCC(C(O)(c3ccccc3)c3ccccc3)CC2)cc1 (stereo not drawn) | > 256 |
| CN(C)c1ccc(CCN2CCC(C(O)(c3ccccc3)c3ccccc3)CC2)cc1 | > 256 |
| COc1ccc(CCN2CCC(C(O)(c3ccccc3)c3ccccc3)CC2)cc1 | > 256 |
| OC(c1ccccc1)(c1ccccc1)C1CCN(CCc2ccc(F)cc2)CC1 | 128 (≈ 329 µM) |
